# Results reported in PubChem BioAssay AID504382 (The Scripps Research Institute Molecular Screening Center, 2011).
# Hit rate of the full screen: of about 2,500 compounds, about 460 (18%) were called active.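 The calls were made as follows: active = mean activation above a cutoff of low control average plus 3 SD from the earlier screen (cut at about 12% in these data); inactive = the rest.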 Not all results are given here.
# Assay: compound fluorescence interference without thin filaments, confirmation, artefact control for cardiac RTF calcium sensitizer project, biochemical (AID 504382)
# Settings: IANBD fluorescence interference counterscreen, buffer, EC20 Ca2+; at 7.2 µM; hits give high values; scaled: EC20 calcium 0, EC100 calcium 100
# How it was run: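 Medium: MOPS/KCl/MgCl2/EGTA/NTA/DTT buffer, pH 7.2 | Reagent: EC20 calcium, 0.472 mM | Compound dosing: 7.2 µM single dose | Times: 15 min compound exposure at 25 °C | Signal: Fluorescence, 480/540 nm | Measure: Interference relative to controls | Repeats: Triplicate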
row,Structure (SMILES),fluorescence artifact activation
1,COc1ccc(OC)c(NC(=S)Nc2ccccc2)c1,-0.01% (inactive)
2,COc1cccc(/C=N/c2nc3ccccc3[nH]2)c1O,0.01% (inactive)
3,COc1cccc(C(=O)NC2CC3CCCC(C2)N3CC(=O)Nc2ccc(N(C)C)cc2)c1 (stereo unspecified),3.62% (inactive)
4,CC(CCc1ccc(O)cc1)NCCC(c1ccccc1)c1ccccc1 (stereo unspecified),13.1% (active)
5,CN1CCN(c2ccc(-c3cccc(NC(=O)COc4ccccc4)c3)nn2)CC1,9.37% (inactive)
6,COc1ccc(Cn2nnc3ccccc32)cc1,0.37% (inactive)
7,Cc1ccccc1Cn1cccc1/C=C1/C(=N)N2C=CSC2=NC1=O,0.51% (inactive)
8,CCN(CC)c1ccc2cc(NC(=O)CCC(=O)O)c(=O)oc2c1,0.3% (inactive)
9,O=c1oc2ccccc2cc1-c1ccc(O)cc1O,30.6% (active)
10,COc1ccccc1N=C1NC(=O)/C(=C/c2ccc(N(C)C)cc2)S1,0.13% (inactive)
11,CC(=O)c1cc(NC(=O)c2ccc(C)cc2)c(=O)oc1/C=C/N(C)C,15.6% (active)
12,COc1ccc(C2C(C#N)=C(N)SC(N)=C2C#N)cc1OC,0.15% (inactive)
13,CN(C)c1ccc(/C=C/c2nc3ccccc3c(=O)n2-c2ccc(C(=O)O)cc2)cc1,0.13% (inactive)
14,CCc1ccc(/C=C2\Oc3c(ccc(O)c3CN3CCN(C)CC3)C2=O)cc1,-0.01% (inactive)
15,CCOC(=O)NC1(C(F)(F)F)C(=O)NC(C)=C1C(=O)OC (stereo unspecified),5.24% (inactive)
16,COC(=O)CCCCCN1C(=O)/C(=C\c2ccncc2)SC1=S,-0.01% (inactive)
17,O=c1cc2oc3cc(O)c(O)cc3c(-c3ccccc3O)c-2cc1O,0.4% (inactive)
18,Cc1ccccc1C(=O)c1cccn1CC(=O)NCCCN1CC(C)CC(C)C1 (stereo unspecified),0.1% (inactive)
19,Cc1ccccc1-n1c(O)c(/C=C/C=Nc2ccccc2)c(=O)[nH]c1=O,2.27% (inactive)
20,COc1ccc(-c2nc(/C=C3\C(C)=Nc4ccccc43)c(O)o2)cc1,1.03% (inactive)
21,CC(C)NC(=O)/C(C#N)=C\c1ccc(N(C)C)o1,48.4% (active)
22,Cc1ccc(C)c(NC(=O)COC(=O)Cc2ccsc2)c1,0.03% (inactive)
23,COc1ccc(CNS(=O)(=O)c2cc(-c3cc(C)no3)ccc2OC)cc1OC,2.41% (inactive)

row,Structure (SMILES),fluorescence artifact activation
1,C=CCn1c(COc2cccc(C)c2)nnc1SCn1nnc2ccccc2c1=O,0.03% (inactive)
2,CCOc1cc(N(CC)CC)ccc1/C=C(/C#N)c1nc2ccccc2[nH]1,0.26% (inactive)
3,N#Cc1ccc(CSc2nnc(-c3cnccn3)o2)cc1,45.1% (active)
4,O=C1S/C(=C\c2ccc(N3CCOCC3)o2)C(=O)N1c1ccccc1,22.4% (active)
5,C[C@H](CO)N1C[C@H](C)[C@@H](CN(C)Cc2ccc(Oc3ccccc3)cc2)Oc2c(NC(=O)C3CC3)cccc2C1=O,20.1% (active)
6,O=C(COC(=O)C1(c2ccc(F)cc2)CCCC1)N1CCN(C(=O)c2ccco2)CC1,0% (inactive)
7,CNC(=O)N(O)C1N(C)C(=O)N(CC(=O)OC)C1(C)C (stereo unspecified),12.4% (active)
8,CCOC(=O)c1cnc(SC)nc1Oc1cccc(NS(=O)(=O)c2ccc(Cl)cc2)c1,0.07% (inactive)
9,O=C1c2ccccc2-c2c1cccc2C(=O)N1CCCCCC1,0.15% (inactive)
10,COc1ccc(-c2csc(N3CCN(c4cc5c(cc4Cl)nc(-c4ccncc4)n5CCOCCO)CC3)n2)cc1,-0.09% (inactive)
11,Cc1ccsc1C1C=C(c2cccc(Br)c2)Nc2ncnn21 (stereo unspecified),-0.01% (inactive)
12,CCCCCCC(=O)N/N=C/c1ccco1,0.06% (inactive)
13,Cc1ccc(Cl)c2c(N=Nc3ccccc3)c(O)[nH]c12,0.17% (inactive)
14,Cc1cc(=O)c2c([nH]1)c(C)cc1[nH]c(C)c(C)c12,0.09% (inactive)
15,C=C1CCN([C@@H](Cc2ccccc2)C(=O)O)S(=O)(=O)c2ccccc21,4.75% (inactive)
16,CC(C)C[C@@H](CN=[N+]=[N-])N1CCN(C)CCC1=O,0.09% (inactive)
17,CCN1/C(=C/c2ccc3cc(C)ccc3[n+]2CC)Sc2ccc3sccc3c21,0.99% (inactive)
18,Cc1ccc(C)c(OCCN2C(=O)NC3(CCc4ccccc4C3)C2=O)c1 (stereo unspecified),0.24% (inactive)
19,Cc1cccc(NC(=S)Nc2ccc(N3CCOCC3)cc2)c1C,0.78% (inactive)
20,Cc1ccc(C)c(S(=O)(=O)N2CCCC2CNC(=O)C(=O)NC2CC2)c1 (stereo unspecified),0.11% (inactive)
21,COc1cccc2cc(-c3nc(-c4cccs4)cs3)c(=O)oc12,-0.05% (inactive)
22,O=C(c1ccc2c(=O)n3c(nc2c1)CCCCC3)N1CCN(c2cccc(Cl)c2)CC1,0.04% (inactive)
23,CCCCN(Cc1ccccc1)S(=O)(=O)c1ccc2c(c1)n(C)c(=O)c(=O)n2C,0.08% (inactive)

row,Structure (SMILES),fluorescence artifact activation
1,Cc1ccc2c(c1)CCCN2CC(=O)N(C)c1c(N)n(Cc2ccccc2)c(=O)[nH]c1=O,-0.05% (inactive)
2,COc1cc(/C=C2/SC(=S)N(CCC(=O)Nc3ccccc3)C2=O)cc(OC)c1OC,0.06% (inactive)
3,CCOC(=O)c1ccc[n+](CC(=O)Nc2cc(C(F)(F)F)ccc2Cl)c1,2.39% (inactive)
4,CCOc1ccc(C2CC(c3c(O)c4ccccc4oc3=O)=NN2c2ccccc2)cc1OC (stereo unspecified),5.17% (inactive)
5,CCOC(=O)c1ccc(N=c2sc(C(=O)OC)cc(=O)n2CCCN2CCOCC2)cc1,-0.02% (inactive)
6,CC(C)CC[C@@H](O)[C@](C)(O)C1CC[C@@]2(O)C3=CC(=O)[C@@H]4C[C@@H](O)[C@@H](O)C[C@]4(C)C3CC[C@]12C (stereo partly specified),79.3% (active)
7,COC(=O)c1cc(NC(=O)c2ccccc2)c(=O)oc1C/C=N\OCc1ccc(Cl)cc1Cl,0.01% (inactive)
8,CCCCC1OC23CCCCC2C(C#N)(C#N)C1(C#N)C(=N)O3 (stereo unspecified),3.08% (inactive)
9,COC(=O)C1=C(CSc2nc3c(cc2C#N)CN(C)CC3)OC(N)=C(C#N)C1c1ccc(F)cc1 (stereo unspecified),-0.02% (inactive)
10,O=C(C1=NN(c2ccccc2)C2C(=O)N(c3ccccc3)C(=O)C12)c1ccccc1 (stereo unspecified),-0.1% (inactive)
11,CCn1c(SCC(=O)NNC(=O)c2ccco2)nnc1-c1ccco1,-0.04% (inactive)
12,O=S(=O)(c1ccc(NC(=S)Nc2ccccc2)cc1)N1CCOCC1,0.1% (inactive)
13,COc1ccc(-n2c(O)c(/C=N/NS(=O)(=O)c3ccc(C)c([N+](=O)[O-])c3)c3ccccc3c2=O)cc1OC,-0.02% (inactive)
14,Cc1ncc(CO)c2cc(-c3nnc(Nc4ccc5c(c4)OCO5)s3)c(=O)oc12,23.2% (active)
15,O=C(c1ccc(Nc2cccc(C(F)(F)F)c2)nc1)N1CCCC1,55.9% (active)
16,CCOc1ccc(CN2CCN(C/C=C/c3ccc(OC)cc3)CC2CCO)cc1 (stereo unspecified),0.09% (inactive)
17,O=C(O)C1CCCCC1C(=O)Nc1ccc(-c2ccccc2)cc1 (stereo unspecified),0.17% (inactive)
18,CCN(CC)C(=O)C1CCC(CNS(=O)(=O)c2cccc3cccnc23)CC1 (stereo unspecified),-0.02% (inactive)
19,COc1cc(C(=O)Nc2ccc(Cl)c(C(F)(F)F)c2)cc(OC)c1OC,0.1% (inactive)
20,COc1ccc(N/C=C\C(=O)c2ccc(Br)cc2)cc1OC,15.4% (active)
21,CN(C)c1ccc(/C=C(/C#N)C(=O)Nc2nc3c(s2)CCN(Cc2ccccc2)C3)cc1,0.06% (inactive)
22,CN(C)C=Nc1c(Br)cc(Br)c2nonc12,16.1% (active)
23,CCCc1cc(=O)oc2c3c(cc(OCC(=O)N[C@@H](CSC)C(=O)O)c12)OC(C)(C)CC3,14.3% (active)

row,Structure (SMILES),fluorescence artifact activation
1,CC(C)(C)C1(O)CC(C(F)(F)F)=NN1C(=O)CCCc1ccccc1 (stereo unspecified),0.13% (inactive)
2,CC1=C(C)CC(C(=O)NNC(=O)c2cccc(Cl)c2)C(C(=O)O)C1 (stereo unspecified),-0.06% (inactive)
3,C/C(=N\NC(=O)c1ccccc1)c1ccc(NC(=O)c2cccs2)cc1,0.85% (inactive)
4,CC(=O)Nc1cccc(NC(=O)CSc2nnc(Cc3cccn3C)n2CCc2ccccc2)c1,2.41% (inactive)
5,Cc1cc(C(=O)NNC(=S)NCc2ccccc2)cs1,-0.07% (inactive)
6,COc1ccccc1N1C(=O)c2cccc3c(N(C)CCO)ccc(c23)C1=O,0.41% (inactive)
7,COc1ccc(C(=O)NCC(=O)N2CCN(C(=O)c3ccco3)CC2)cc1OC,23.6% (active)
8,O=C(NCC1CCCO1)c1cccc2c1C(=O)c1ccc(N3CCC(Cc4ccccc4)CC3)cc1S2(=O)=O (stereo unspecified),0.63% (inactive)
9,CC(Oc1ccc(F)cc1)C(=O)Nc1sc2c(c1C(=O)NCc1cccnc1)CCCC2 (stereo unspecified),9.94% (inactive)
10,O=C(O)/C=C/C(=O)NCc1csc2ccccc12,94.3% (active)
11,NC(=O)C1(NC(=O)[C@@H]2CC3(CC(c4cccc(NC(=O)[C@@H]5CCC(=O)N5)c4)=NO3)CN2C(=O)c2ccccc2)CC1 (stereo partly specified),0.3% (inactive)
12,CC1CN/C(=C\C(=O)c2ccc(Br)cc2)C(=O)N1 (stereo unspecified),-0.09% (inactive)
13,O=C(CN1CCc2ccccc2C1)Nc1cc(S(=O)(=O)N2CCOCC2)ccc1N1CCOCC1,0.07% (inactive)
14,Cc1ccsc1C1NC(=O)c2c(sc3c2CCN(C)C3)N1 (stereo unspecified),28.8% (active)
15,COCc1cc(C)n(CC(=O)Nc2ccccc2C(=O)OC)c(=O)c1C#N,5.24% (inactive)
16,Cc1ccc(N=Nc2c(O)n(CN3CCOCC3)c3ccccc23)cc1,4.5% (inactive)
17,CSCC(C)N1CCC(n2nccc2NC(=O)CCCc2ccccc2)CC1 (stereo unspecified),26.2% (active)
18,NC(=O)C1CCN(c2ccc3c(c2)S(=O)(=O)c2ccccc2C3=O)CC1,0.05% (inactive)
19,Nc1ccc2nc3c(=O)n(C4CCCCC4)c(=O)[nH]c3nc2c1,1.78% (inactive)
20,O=C(CSc1nnc(-c2ccco2)o1)NC1CCCCC1,-0.05% (inactive)
21,C[C@H]1CCC(=O)N([C@H](CSc2ccc(Br)cc2)Cc2ccccc2)CC1,0.11% (inactive)
22,O=C(CCSc1ccccc1)N1CCN(C(=O)c2ccco2)CC1,25.9% (active)
